# Assays:
# Assay type in all cases: ADME
# [1] = Compound was evaluated for rate of hydrolysis expressed in hours at a pH of 12.; conditions: pH 12
# Summary of the method: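 Deuterated phosphate buffer at pH 12 was made from 1 M K2DPO4 in D2O, with pH adjusted using 10 M KOD. Lactams were dissolved in it at 0.10 and 0.50 M. Hydrolysis was followed over time, and a rate constant per hour was derived.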
# [2] = Compound was evaluated for the second order hydrolysis rate constant
# Summary of the method: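 Amides were reacted with NaOD in D2O under second-order conditions. Concentrations of amide and hydroxide were tracked over reaction time. k2 was taken from the gradient of a plot of the log of the lactam/hydroxide concentration ratio against time, using the second-order rate law with the starting amide and NaOD concentrations.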
# [3] = Compound was evaluated for rate of hydrolysis expressed in hours at a pH of 7.5; conditions: pH 7.5
# Summary of the method: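 Pseudo-first-order hydrolysis was run in 0.33 M phosphate buffer at pH 7.5 in D2O, made by mixing Na2DPO4 and KD2PO4 solutions. The pH was checked potentiometrically. The rate constant was expressed per hour.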
structure (smiles),measurement,setting,value
O=C1CCN1,k,[1],0.00103 h⁻¹
same,k2,[2],0.000237 M⁻¹ s⁻¹
O=C1CCCCN1,k,[1],0.000648 h⁻¹
same,k2,[2],0.000121 M⁻¹ s⁻¹
O=C1CCCN1 [2-PYRROLIDONE],k2,[2],5.59 M⁻¹ s⁻¹
O=C1CCCCCCN1,k2,[2],1.36e-07 M⁻¹ s⁻¹
O=C1CCCCCCCN1,k2,[2],2.72e-07 M⁻¹ s⁻¹
CC1(C)S[C@@H]2[C@H](NC(=O)Cc3ccccc3)C(=O)N2[C@H]1C(=O)[O-].[K+] [PENICILLIN G POTASSIUM],k,[1],2.3 h⁻¹
same,k,[3],0.00337 h⁻¹
O=C1CCCCCN1 [CAPROLACTAM],k2,[2],3.21e-06 M⁻¹ s⁻¹
CNC(C)=O,k2,[2],3.32e-06 M⁻¹ s⁻¹

# From ChEMBL document CHEMBL1133515, “Hydrolytic stability versus ring size in lactams: implications for the development of lactam antibiotics and other serine protease inhibitors” (J Med Chem, 2000)
